Screens: PubChem, Sanford-Burnham Center for Chemical Genomics
XBP1 UPR activ – activators of adaptive XBP1 UPR arm, primary screen, cell-based, CHO-XBP1 luciferase reporter, luminescence, uHTS. 330,000 tested, 0.33% active. IRE1-XBP1 UPR activation; percent of tunicamycin response, DMSO as zero. activation, % at 20 µM;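 active = versus positive control, 20 µM dose yields 30% or more activation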;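 also: 100% = tunicamycin at 10 µg/mL and 0% = DMSO only wells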
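Assay system: IRE1-XBP1 luciferase reporter CHO line. Input: 1000 cells/well. Buffer or medium: F12 with 10% serum. Doses: 20 µM, 1% DMSO. Times: overnight seeding at 37 °C, 6 h compound treatment at 37 °C. Technique: Steady-Glo luciferase glow luminescence, 10 min after reagent addition.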
UPR CHOP act – activators of apoptotic CHOP UPR arm, primary screen, cell-based, CHO-CHOP luciferase reporter, luminescence, uHTS | AID 449763, 2010 | activation, % at 10 µM | UPR activation; percent of tunicamycin response over DMSO baseline | 330,000 tested, 0.34% active;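 active = at 10 µM dose, activation of 40% or more, normalized to positive control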;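 also: 100% = tunicamycin at 10 µg/mL and 0% = DMSO alone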
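System: CHO CHOP reporter cells. Amount: 500 cells per well. Buffer or medium: F12 medium, 10% FBS. Compound dosing: one dose, 10 µM in 0.5% DMSO. Incubation: 6 h compound exposure at 37 °C after overnight seeding. Technique: Steady-Glo luciferase luminescence. Benchmarks: tunicamycin and DMSO controls.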
TIM10 inh – growth inhibitors of isogenic TIM10 control yeast, primary screen, counter-screen for tim10-1 yeast inhibitor project, luminescence, uHTS | S. cerevisiae TIM10 strain growth, BacTiter-Glo luminescence, 24 h | inhibition, % at 10 µM | 330,000 tested, 1.4% active | AID 463195, 2010;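 active = inhibition of 40% or more at the single tested concentration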;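 also: wild-type TIM10 isogenic control strain grown at permissive 25 °C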
tim23-1 inh – growth inhibitors of tim23-1 mutant yeast, primary screen, luminescence, uHTS | S. cerevisiae tim23-1 growth, BacTiter-Glo luminescence, 24 h | inhibition, % at 20 µM | 330,000 tested, 1.3% active | AID 463212, 2010;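 active = growth inhibition of the mutant yeast at or above 50%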;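 also: temperature-sensitive mutant grown at 25 °C; plate controls were DMSO-treated mutant yeast for no effect and medium wells lacking yeast for full effect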
tim10-1 inh – growth inhibitors of tim10-1 mutant yeast, primary screen, luminescence, uHTS; S. cerevisiae tim10-1 ts strain growth, BacTiter-Glo, 24 h; inhibition, % at 20 µM; 330,000 tested, 2.2% active;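 active = inhibition of at least 40%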;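 also: mutant grown at 25 °C; 0% = DMSO wells with yeast and 100% = wells holding no yeast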
UPR XBP1 confirm – IRE1-XBP1 UPR arm activators, confirmation, cell-based, CHO-XBP1 luciferase reporter, luminescence, single concentration | shares compounds with XBP1 UPR activ | activation, % at 20 µM | 1,000 tested, 63% active | AID 485299, 2010;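 active = reporter signal at least 30% of the positive control's activation in two or more of four replicate wells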;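 also: plate controls were DMSO negative control for no effect and tunicamycin 10 µg/mL positive control for full effect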
An asterisk follows results filed as active; x = not tested or not shown. Sampled rows, rich in hits. Any-hit rate of the full collection: about 3.9%.

SMILES	XBP1 UPR activ	UPR CHOP act	TIM10 inh	tim23-1 inh	tim10-1 inh	UPR XBP1 confirm
CCn1nc(C)cc1C(=O)Sc1cccc(Br)c1	97*	8	-3	-25	-17	9
CCn1c(SCC(O)c2ccccc2)nnc1-c1ccccc1 (configuration not stated)	0	2	6	13	27	x
CCCCN(CC)CCCNC(=O)c1cn(-c2ccc(OC)cc2)c(=O)c2ccccc12	0	1	3	-7	4	x
CCn1cc(C(=O)OCC(=O)Nc2cccc(S(=O)(=O)N3CCOCC3)c2)c(=O)c2ccc(C)nc21	44*	5	16	-4	14	7
N=c1c2c(n(Cc3ccc(F)cc3)c3c1CCC3)CCC2	149*	-2	-10	-40	-24	1
N#CCC(=O)N/N=C/c1cn(Cc2cccc3ccccc23)c2ccccc12	130*	8	6	-20	-5	103*
CCNC(=S)NNC(=O)c1cc(-c2cccc(OCC)c2)nc2ccccc12	-2	1	15	22	37	x
N#Cc1ccc(-c2ccc(F)cc2)nc1Oc1ccc(Cl)c(Cl)c1	38*	26	15	15	7	6
COc1cc(C2CC(=O)Oc3cc4c(cc32)OCO4)cc(OC)c1OC (configuration not stated)	0	2	-2	25	16	x
CCCN(CC(=O)Nc1ccc(F)c(F)c1F)C(=O)c1ccc(N2CCCC2=O)cc1	2	1	16	12	7	x
O=C(O)c1ccc(CSc2nc3ccccc3c(=O)n2-c2ccccc2)cc1	-3	0	-7	10	-8	x
COc1ccc(-c2c(C#CC(C)(C)O)c3ccccc3n2C)cc1	-2	1	9	25	23	x
CSc1ccccc1NC(=O)c1cc(-c2cccnc2)nc2ccc(Br)cc12	32*	1	12	-11	-11	66*
CCCC(=O)Nc1ccc(NC(=O)c2ccccc2)nc1	-3	1	4	8	-5	x
CCOC(=O)c1sc(-c2ccccc2)cc1N	2	4	32	49	31	x
CCOC(=O)c1c(NC(=O)CSc2nnc3c(n2)[nH]c2ccc(F)cc23)sc(C(C)=O)c1C	62*	15	-25	-9	14	51*
CCc1ccc(-c2cc(C(F)(F)F)n3nc(C(=O)Nc4cnn(Cc5ccc(C)cc5)c4)cc3n2)s1	75*	27	2	-11	-2	288*
Clc1ccc(C2=Nn3c(nnc3-c3cc(-c4ccccc4)n[nH]3)SC2)cc1	66*	14	13	2	8	51*
CCc1ccc(-c2nc(CN3CCC(C(=O)NCCN(CC)c4ccccc4)CC3)c(C)o2)cc1	57*	4	20	15	-3	35*
COc1ccc(C(=O)NCc2ccc3c(c2)OCO3)cc1S(=O)(=O)N1CCCC1	3	-1	3	9	3	x
COC(=O)c1[nH]c2cc(OC)c(OC)cc2c1/C=N/Nc1ccccc1	36*	9	-27	41	-21	12
O=C(Nc1ccc(Oc2ccc(NC(=O)Nc3ccccc3Cl)cc2)cc1)Nc1ccccc1Cl	44*	15	0	-5	-6	54*
CN(C(=O)CSc1ncnc2sc3c(c12)CCCC3)C1CCS(=O)(=O)C1 (configuration not stated)	-1	3	6	15	17	x
Cc1cc(NC(=O)c2cc(-c3ccncc3)nc3ccccc23)ccc1Br	66*	2	1	33	16	44*
Cc1ccc(-c2cc(C(F)F)nc3sc4c(=O)[nH]cnc4c23)cc1	44*	26	0	13	8	19
SMILES	XBP1 UPR activ	UPR CHOP act	TIM10 inh	tim23-1 inh	tim10-1 inh	UPR XBP1 confirm
Cc1c(C(=O)C(=O)N2CCN(C)CC2)c2ccccc2n1C	-1	-1	-12	2	7	x
COc1cccc(CNC(=S)Nc2ccc(Cl)cc2C)c1	-6	1	9	40	6	x
O=C(Nc1cccnc1)/C(N=Nc1ccc(Cl)c(C(F)(F)F)c1)=C(\O)c1ccccc1	49*	13	1	-3	-6	27
Cc1cccc(NC(=O)/C(C#N)=C/c2cn(CC(=O)NCc3ccco3)c3ccccc23)c1C	57*	1	-8	-15	23	168*
CN1C(=O)/C(=C\c2ccccc2OCc2ccccc2)SC1=S	-4	-3	-17	4	16	x
N#CCC(=O)N/N=C/c1c(-c2ccccc2)n(-c2ccccc2)c2ccccc12	-1	5	22	16	-4	x
Nc1nc(NCC2CCCO2)nc(Nc2cccc(Cl)c2)c1[N+](=O)[O-] (configuration not stated)	36*	1	-10	-15	-2	1
COc1cc(/C=N/NC(N)=O)c(Br)cc1OCC(=O)Nc1ccccc1C	109*	4	9	1	20	72*
Cc1ccc2cc3cc(C(=O)NCCC(C)C)oc3nc2c1	0	3	4	0	13	x
C=CCN1C(c2ccc(OCC)cc2)=CS/C1=C(\C#N)c1nnc2n1CCCCC2	-2	-1	23	26	17	x
COc1ccc(CN(C)C(=O)c2cc(S(=O)(=O)N3CCOCC3)ccc2N2CCCC2)cc1	-2	1	11	19	25	x
Cc1ccc(OCc2nnc(SCC(=O)Nc3nccs3)n2-c2ccccc2)cc1C	35*	9	-16	1	-11	15
C#CC(CC)(CC)NC(=O)c1cc(S(=O)(=O)N2CCCCC2)ccc1N1CCOCC1	0	2	7	25	11	x
CCOc1ccc(Cn2c3ccc(OC)cc3c3nc4ccccc4nc32)cc1OC	118*	2	4	10	7	106*
CCCCCCOc1ccc(/C=c2\s/c(=C(/C#N)C(=O)NCc3ccco3)n(-c3ccccc3)c2=O)cc1	45*	6	9	-4	5	26
CN1CCN(c2ccc(Cl)cc2NC(=O)/C=C/c2ccc(F)cc2)CC1	5	0	-7	15	10	x
Cc1ccc2c(c1)C1(C)C(C(C)(C)N2C=O)C1(Cl)Cl (configuration not stated)	0	1	16	20	15	x
